ChEMBL document CHEMBL5346913, “C-glycosides analogues of the okadaic acid central fragment exert neuroprotection via restoration of PP2A-phosphatase activity: A rational design of potential drugs for Alzheimer's disease targeting tauopathies” (Eur J Med Chem, 2023)
Activity calls are given as the source filed them. The rule behind the calls is not given here.

Legend:
[1] = system: Cortical neurone; experiment: Neuroprotective activity against glutamate-induced excitotoxicity in rat cortical neurons assessed as protection against cell damage at 1 uM preincubated with compound for 24 hrs followed by glutamate addition and measured after 20 hrs by MTT assay relative to control; type: functional; details: time 44 hrs
[2] = system: SH-SY5Y; experiment: Neuroprotective activity against rotenone/oligomycin-induced oxidative stress in human SH-SY5Y cells assessed as protection against cell death at 1 uM incubated for 20 to 24 hrs by MTT assay relative to control; details: time 20-24 hrs
[3] = system: SH-SY5Y; experiment: Neuroprotective activity against cytostatin-induced cytotoxicity in human SH-SY5Y cells assessed as protection against cell death at 1 uM […] by MTT assay relative to control; type: functional
[4] = system: SH-SY5Y; experiment: Neuroprotective activity against okadaic acid-induced cytotoxicity in human SH-SY5Y cells assessed as protection against cell death at 1 uM incubated for 24 hrs by MTT assay relative to control; type: functional
How it was run: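 SH-SY5Y cells were pre-incubated 24 h with compound at 1 μM, then co-incubated with okadaic acid 20 nM for 20 h. Viability was read by MTT reduction. Results are % protection relative to okadaic acid-treated cells without compound, as mean ± SEM of at least 4 independent experiments.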

[5] = system: SH-SY5Y; experiment: Activation of PP2A in human SH-SY5Y cells assessed as restoration of okadaic acid-induced phosphatase activity inhibition at 1 uM preincubated with compound for 24 hrs followed by okadaic acid addition and measured after 18 hrs by pNPP method; type: cell-based; details: time 42.0 hrs
How it was run: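 SH-SY5Y cells (MEM/F12, 10% FBS, 70000 cells/well) preincubated 24 h with compound, then exposed to OA 15 nM plus compound 1 μM for 18 h; phosphatase activity by pNPP method, normalized to untreated control; mean ± SEM, at least 4 independent experiments.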

[6] = system: SH-SY5Y; experiment: Activation of PP2A in human SH-SY5Y cells assessed as restoration of cytostatin-induced phosphatase activity inhibition at 1 uM preincubated with compound for 24 hrs followed by okadaic acid addition and measured after 18 hrs by pNPP method; type: cell-based; details: filed as activator, time 42.0 hrs, in the assay text read “followed by cytostatin addition” for “followed by okadaic acid addition”
How it was run: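 Cells were SH-SY5Y (70000/well), preincubated 24 h with compound, then given cytostatin 2 μM plus compound 1 μM for 18 h; pNPP-measured phosphatase activity normalized to untreated control; mean ± SEM, at least 3 independent experiments.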

[7] = Permeability of the compound in porcine brain by spectrophotometry based PAMPA-BBB assay; details: pig
[8] = system: HEK293T; experiment: Activation of GFP-tagged PP2A-B56alpha (unknown origin) transfected in HEK293T cells using K-R-pT-I-R-R peptide as substrate assessed as recovery of OA-induced PP2A inhibition by measuring increase in substrate phospho hydrolysis at 1 uM measured at 15 to 30 mins by Malachite green method; type: cell-based; details: Homo sapiens, filed as activator, time 15-30 min
[9] = target: Glycogen synthase kinase-3 beta (Homo sapiens) (UniProt P49841); experiment: Inhibition of okadaic-acid induced GSK-3beta hyperphosphorylation at Ser9 residue in human SH-SY5Y cells at 0.1 uM preincubated with compound for 24 hrs followed by okadaic acid addition and measured after 20 hrs by Western blot analysis; type: cell-based; details: time 44.0 hrs
Sequence of Glycogen synthase kinase-3 beta (Homo sapiens) (P49841 whole entry, looked up): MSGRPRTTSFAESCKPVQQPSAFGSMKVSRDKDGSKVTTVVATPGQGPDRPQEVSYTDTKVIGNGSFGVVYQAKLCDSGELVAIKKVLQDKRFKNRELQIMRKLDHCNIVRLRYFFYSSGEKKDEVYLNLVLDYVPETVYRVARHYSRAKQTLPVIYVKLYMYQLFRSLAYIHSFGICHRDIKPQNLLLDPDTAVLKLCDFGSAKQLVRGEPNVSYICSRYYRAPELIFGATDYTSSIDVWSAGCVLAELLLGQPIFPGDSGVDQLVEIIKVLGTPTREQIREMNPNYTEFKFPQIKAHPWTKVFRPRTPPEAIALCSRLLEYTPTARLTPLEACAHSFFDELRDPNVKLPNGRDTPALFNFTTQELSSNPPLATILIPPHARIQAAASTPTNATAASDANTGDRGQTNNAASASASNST
How it was run: (§1)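 After 24 h preincubation with compound 0.1 μM, SH-SY5Y cells incubated 20 h with OA 20 nM plus compound; western blot for pTau (Ser202/Thr205) and pGSK-3β (Ser9); mean ± SEM of at least 3 independent experiments.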

[10] = system: HEK293T; experiment: Activation of GFP-tagged PP2A-B55alpha (unknown origin) transfected in HEK293T cells using K-R-pT-I-R-R peptide as substrate assessed as recovery of OA-induced PP2A inhibition by measuring increase in substrate phospho hydrolysis at 1 uM measured at 15 to 30 mins by Malachite green method; type: cell-based; details: Homo sapiens, filed as activator, time 15-30 min
[11] = system: Mus musculus; experiment: Cognitive enhancing effect in LPS-induced mouse model of cognitive impairment assessed as fold change in time exploring the new object at 10 mg/ml, ip by object recognition test; type: functional
How it was run: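 Mice injected i.p. with LPS 1 mg/mL and co-injected i.p. with compound 10 mg/mL; object recognition test: day 1 arena familiarization, day 2 two identical objects, day 3 one replaced by an object differing in shape and size; exploration recorded 10 min; new vs old object exploration time compared; mean ± SEM.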

[12] = target: Microtubule-associated protein tau (Homo sapiens) (UniProt P10636); experiment: Inhibition of okadaic-acid induced tau hyperphosphorylation at Ser202/Thr205 residues in human SH-SY5Y cells at 0.1 uM preincubated with compound for 24 hrs followed by okadaic acid addition and measured after 20 hrs by Western blot analysis; type: cell-based; details: time 44.0 hrs; how it was run: as §1
Sequence of Microtubule-associated protein tau (Homo sapiens) (P10636 whole entry): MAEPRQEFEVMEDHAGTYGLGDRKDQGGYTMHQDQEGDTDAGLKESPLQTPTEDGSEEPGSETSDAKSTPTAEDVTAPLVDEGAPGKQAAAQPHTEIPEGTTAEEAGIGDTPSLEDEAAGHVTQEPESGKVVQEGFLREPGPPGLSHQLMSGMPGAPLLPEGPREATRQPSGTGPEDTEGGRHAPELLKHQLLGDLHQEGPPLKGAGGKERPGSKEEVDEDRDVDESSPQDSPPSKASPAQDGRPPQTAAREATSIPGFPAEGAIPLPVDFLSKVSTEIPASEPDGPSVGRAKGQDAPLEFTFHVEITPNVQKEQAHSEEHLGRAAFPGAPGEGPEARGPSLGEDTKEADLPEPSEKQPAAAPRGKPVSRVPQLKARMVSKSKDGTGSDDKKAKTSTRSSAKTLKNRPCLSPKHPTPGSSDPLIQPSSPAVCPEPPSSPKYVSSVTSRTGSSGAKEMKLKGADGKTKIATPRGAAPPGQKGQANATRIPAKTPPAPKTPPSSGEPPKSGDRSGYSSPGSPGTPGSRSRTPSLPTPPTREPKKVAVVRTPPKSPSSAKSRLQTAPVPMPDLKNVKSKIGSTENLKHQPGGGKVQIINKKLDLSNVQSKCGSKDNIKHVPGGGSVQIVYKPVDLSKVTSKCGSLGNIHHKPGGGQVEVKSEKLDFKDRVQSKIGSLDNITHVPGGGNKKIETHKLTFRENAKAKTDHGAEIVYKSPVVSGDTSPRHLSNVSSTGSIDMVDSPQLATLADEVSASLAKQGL

Compound	Activity [1]	Activity [2]	Activity [3]	Activity [4]	Activity ([5]; filed as activator)	Activity [6]	Activity [5]	permeability [7]	Activity [8]	inhibition [9]	Activity [10]	fold change (FC) [11]	inhibition [12]
C=CC[C@@H]1C=C[C@@H]2OC(C)(C)OC[C@H]2O1	8%	63%	50%	50%	–	–	–	–	–	–	–	–	–
OC[C@H](O)C[C@@H]1C=C[C@@H]2OC(c3ccccc3)OC[C@H]2O1 (some centres not stated)	29%	10%	21%	40%	Active	Active	–	–	–	–	–	–	–
C=CC[C@@H]1C=C[C@H](OC(C)=O)[C@@H](COC(C)=O)O1	19%	23%	47%	84%	–	–	–	–	–	–	–	–	–
C=CC[C@@H]1C=C[C@@H]2OC(c3ccccc3)OC[C@H]2O1 (some centres not stated)	15%	26%	49%	80%	–	–	–	–	–	–	–	–	–
O=C(OCCC[C@@H]1C=C[C@@H]2OC(c3ccccc3)OC[C@H]2O1)c1ccccc1 (some centres not stated)	8%	7%	47%	72%	–	–	inactive	–	–	–	–	–	–
O=C(OCCC[C@@H]1C=C[C@H](O)[C@@H](CO)O1)c1ccccc1	17%	3%	1%	20%	–	–	inactive	–	–	–	–	–	–
CC1(C)OC[C@H]2O[C@H](C[C@@H](O)CO)C=C[C@@H]2O1	15%	24%	56%	45%	–	Active	–	–	–	–	–	–	–
CC1(C)OC[C@H]2O[C@H](CCCOC(=O)c3ccccc3)C=C[C@@H]2O1	17%	15%	37%	69%	–	–	inactive	–	–	–	–	–	–
OCCC[C@@H]1C=C[C@@H]2OC(c3ccccc3)OC[C@H]2O1 (some centres not stated)	12%	29%	52%	82%	–	–	–	–	–	–	–	–	–
CC12CC3CC(C)(C1)CC(N)(C3)C2 [MEMANTINE]	22%	–	57%	60%	–	–	–	–	–	–	–	–	–
CC1(C)OC[C@H]2O[C@H](CCCO)C=C[C@@H]2O1	6%	5%	45%	81%	–	–	–	–	–	–	–	–	–
C=CC[C@@H]1C=C[C@H](O)[C@@H](CO)O1	15%	30%	45%	72%	–	Active	–	–	–	–	–	–	–
CC1(C)OC[C@H]2O[C@H](C[C@H](O)CO)C=C[C@@H]2O1	20%	16%	64%	72%	Active	Active	–	Permeable	Active	Active	Active	2.4	Active
OC[C@@H](O)C[C@@H]1C=C[C@@H]2OC(c3ccccc3)OC[C@H]2O1 (some centres not stated)	13%	27%	54%	73%	–	Active	–	–	–	–	–	–	–
COc1ccc2[nH]cc(CCNC(C)=O)c2c1 [MELATONIN]	–	28%	–	–	–	–	–	–	–	–	–	–	–
